Measured values taken from ChEMBL document CHEMBL2346604, “Synthesis of nordihydroguaiaretic acid derivatives and their bioactivities on S. pombe and K562 cell lines” (Eur J Med Chem, 2013).
In brackets after ≈: the same amount, converted by molar mass.

Columns and labels:
K562 [1] = test: Inhibitive ratio of growth metabolism of human K562 cells at 7 mg/L at 37 degC by TAM air microcalorimetry (reference value: 0%); assay type: functional
Summary of the method: (§1)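 K562 cells in supplemented RPMI 1640 (10% FBS) seeded at 1×10⁶ cells/mL with compound at graded concentrations. Heat flow recorded in real time in an eight-channel isothermal microcalorimeter (TAM Air). Rate constant k derived from thermogenic growth curves. Inhibition ratio I = (k0 − kc)/k0 × 100% relative to untreated cells, and IC50 is the concentration at I = 50%. Mean ± S.D., n = 3.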

[2] = test system: Schizosaccharomyces pombe; test: Inhibitive ratio of growth metabolism of Schizosaccharomyces pombe ACCC 20047 at 40 mg/L at 32 degC by TAM air microcalorimetry (reference value: 0%); assay type: functional
Summary of the method: (§2)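 Cells seeded at 1×10⁶ cells/mL with compound at a range of concentrations. Heat output recorded continuously in a TAM Air isothermal microcalorimeter. Growth rate constant k taken from power-time curves. I = (k0 − kc)/k0 × 100%, and IC50 is the concentration giving I = 50%. n = 3.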

[3] = test system: Schizosaccharomyces pombe; test: Inhibitive ratio of growth metabolism of Schizosaccharomyces pombe ACCC 20047 at 80 mg/L at 32 degC by TAM air microcalorimetry (reference value: 0%); assay type: functional; summary of the method: as §2
K562 [4] = test: Inhibition of growth metabolism of human K562 cells assessed as growth rate constant at 6 mg/L at 37 degC by TAM air microcalorimetry; assay type: functional; summary of the method: as §1
K562 [5] = test: Inhibitive ratio of growth metabolism of human K562 cells at 11 mg/L at 37 degC by TAM air microcalorimetry (reference value: 0%); assay type: functional; summary of the method: as §1
K562 [6] = test: Inhibition of growth metabolism of human K562 cells assessed as growth rate constant at 9 mg/L at 37 degC by TAM air microcalorimetry; assay type: functional; summary of the method: as §1
[7] = test system: Schizosaccharomyces pombe; test: Inhibition of growth metabolism of Schizosaccharomyces pombe ACCC 20047 assessed as growth rate constant at 80 mg/L at 32 degC by TAM air microcalorimetry; assay type: functional; summary of the method: as §2
[8] = test system: Schizosaccharomyces pombe; test: Inhibitive ratio of growth metabolism of Schizosaccharomyces pombe ACCC 20047 at 400 mg/L at 32 degC by TAM air microcalorimetry (reference value: 0%); assay type: functional; summary of the method: as §2
[9] = test system: Schizosaccharomyces pombe; test: Inhibition of growth metabolism of Schizosaccharomyces pombe ACCC 20047 assessed as growth rate constant at 20 mg/L at 32 degC by TAM air microcalorimetry; assay type: functional; summary of the method: as §2
K562 [10] = test: Inhibition of growth metabolism of human K562 cells assessed as growth rate constant at 7 mg/L at 37 degC by TAM air microcalorimetry; assay type: functional; summary of the method: as §1
K562 [11] = test: Inhibition of growth metabolism of human K562 cells assessed as growth rate constant at 11 mg/L at 37 degC by TAM air microcalorimetry; assay type: functional; summary of the method: as §1
[12] = test system: Schizosaccharomyces pombe; test: Inhibitive ratio of growth metabolism of Schizosaccharomyces pombe ACCC 20047 at 160 mg/L at 32 degC by TAM air microcalorimetry (reference value: 0%); assay type: functional; summary of the method: as §2
K562 [13] = test: Inhibition of growth metabolism of human K562 cells at 37 degC by TAM air microcalorimetry; assay type: functional, cell-based; summary of the method: as §1
K562 [14] = test: Inhibitive ratio of growth metabolism of human K562 cells at 6 mg/L at 37 degC by TAM air microcalorimetry (reference value: 0%); assay type: functional; summary of the method: as §1
K562 [15] = test: Inhibitive ratio of growth metabolism of human K562 cells at 4 mg/L at 37 degC by TAM air microcalorimetry (reference value: 0%); assay type: functional; summary of the method: as §1
[16] = test system: Schizosaccharomyces pombe; test: Inhibition of growth metabolism of Schizosaccharomyces pombe ACCC 20047 assessed as growth rate constant at 160 mg/L at 32 degC by TAM air microcalorimetry; assay type: functional; summary of the method: as §2
[17] = test system: Schizosaccharomyces pombe; test: Inhibition of growth metabolism of Schizosaccharomyces pombe ACCC 20047 assessed as growth rate constant at 240 mg/L at 32 degC by TAM air microcalorimetry; assay type: functional; summary of the method: as §2
[18] = test system: Schizosaccharomyces pombe; test: Inhibition of growth metabolism of Schizosaccharomyces pombe ACCC 20047 assessed as growth rate constant at 40 mg/L at 32 degC by TAM air microcalorimetry; assay type: functional; summary of the method: as §2
[19] = test system: Schizosaccharomyces pombe; test: Inhibition of growth metabolism of Schizosaccharomyces pombe ACCC 20047 assessed as growth rate constant at 400 mg/L at 32 degC by TAM air microcalorimetry; assay type: functional; summary of the method: as §2
K562 [20] = test: Inhibition of growth metabolism of human K562 cells assessed as growth rate constant at 8 mg/L at 37 degC by TAM air microcalorimetry; assay type: functional; summary of the method: as §1
K562 [21] = test: Inhibitive ratio of growth metabolism of human K562 cells at 9 mg/L at 37 degC by TAM air microcalorimetry (reference value: 0%); assay type: functional; summary of the method: as §1
[22] = test system: Schizosaccharomyces pombe; test: Inhibitive ratio of growth metabolism of Schizosaccharomyces pombe ACCC 20047 at 320 mg/L at 32 degC by TAM air microcalorimetry (reference value: 0%); assay type: functional; summary of the method: as §2
K562 [23] = test: Inhibition of growth metabolism of human K562 cells assessed as growth rate constant at 4 mg/L at 37 degC by TAM air microcalorimetry; assay type: functional; summary of the method: as §1
[24] = test system: Schizosaccharomyces pombe; test: Inhibitive ratio of growth metabolism of Schizosaccharomyces pombe ACCC 20047 at 240 mg/L at 32 degC by TAM air microcalorimetry (reference value: 0%); assay type: functional; summary of the method: as §2
[25] = test system: Schizosaccharomyces pombe; test: Inhibitive ratio of growth metabolism of Schizosaccharomyces pombe ACCC 20047 at 20 mg/L at 32 degC by TAM air microcalorimetry (reference value: 0%); assay type: functional; summary of the method: as §2
[26] = test system: Schizosaccharomyces pombe; test: Inhibition of growth metabolism of Schizosaccharomyces pombe ACCC 20047 assessed as growth rate constant at 320 mg/L at 32 degC by TAM air microcalorimetry; assay type: functional; summary of the method: as §2
K562 [27] = test: Inhibitive ratio of growth metabolism of human K562 cells at 8 mg/L at 37 degC by TAM air microcalorimetry (reference value: 0%); assay type: functional; summary of the method: as §1
[28] = test system: Schizosaccharomyces pombe; test: Inhibition of growth metabolism of Schizosaccharomyces pombe ACCC 20047 at 32 degC by TAM air microcalorimetry; assay type: functional, organism-based; summary of the method: as §2

COc1ccc(C(=O)C(C)C(C)C(=O)c2ccc(OC)c(OC)c2)cc1OC (stereo not drawn)
inhibition at 7 µg/mL (K562 [1]): 7.96% | inhibition at 40 µg/mL [2]: -4.05% | inhibition at 80 µg/mL [3]: -3.6% | Activity (K562 [4]): 3.9703 ×10⁻⁴ /min | inhibition at 11 µg/mL (K562 [5]): 57.3% | Activity (K562 [6]): 1.7435 ×10⁻⁴ /min | Activity [7]: 0.0046 min⁻¹ | inhibition at 400 µg/mL [8]: 83% | Activity [9]: 0.00479 min⁻¹ | Activity (K562 [10]): 3.6261 ×10⁻⁴ /min | Activity (K562 [11]): 1.681 ×10⁻⁴ /min | inhibition at 160 µg/mL [12]: 5.18% | IC50 (K562 [13]): 8.57 µg/mL (≈ 22.2 µM) | inhibition at 6 µg/mL (K562 [14]): -0.78% | inhibition at 4 µg/mL (K562 [15]): -13.9% | Activity [16]: 0.00421 min⁻¹ | Activity [17]: 0.00341 min⁻¹ | Activity [18]: 0.00462 min⁻¹ | Activity [19]: 0.00075 min⁻¹ | Activity (K562 [20]): 2.2866 ×10⁻⁴ /min | inhibition at 9 µg/mL (K562 [21]): 55.8% | inhibition at 320 µg/mL [22]: 63.3% | Activity (K562 [23]): 4.4893 ×10⁻⁴ /min | inhibition at 240 µg/mL [24]: 23.2% | inhibition at 20 µg/mL [25]: -7.88% | Activity [26]: 0.00163 min⁻¹ | inhibition at 8 µg/mL (K562 [27]): 42% | IC50 [28]: 290 µg/mL (≈ 750 µM)
